Where two headings read alike, the source gives them in different places. Square brackets hold non-standard residues; d marks the D form. Ends that are not written are not given here. Peptide text beside a SMILES is read from it. Nle = CCCC[C@H](N)C(=O)O

In series [1] the test system is 20S proteasome activated with 0.005% SDS, ChT-L activity. Put plainly: ChT-L peptidase activity of SDS-activated 20S proteasome. It counts as biochemical, human. As to conditions: 100% = DMSO solvent control.
Series [2] in a line: Solubility in NMR phosphate buffer. It counts as physicochemical. The conditions noted are these: KH2PO4/Na2HPO4 buffer, pH 6.8 (NMR samples).
The subject of series [3] is 20S proteasome. The series is described as follows: Peptidase activities of 20S proteasome. It counts as biochemical, human. The conditions noted are these: single peptides; not shown. In outline: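 Human erythrocyte 20S CP, latent or 0.005% SDS-activated, 3 nM final; 50 mM Tris/HCl pH 8.0, DMSO ≤3% final. Test peptide preincubated 10 min at room temperature, then substrate added at 50 or 100 μM final: Suc-LLVY-MCA (ChT-L), Boc-LRR-MCA (T-L), Z-LLE-βNA (PGPH). Emission 460 nm every 2 min, ≤60 min, 37°C; nmol product/mg CP/s; ≥3 repeats across proteasome batches.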

For series [4], the system named is 20S proteasome (CP) with PA28αβ activator. It counts as biochemical, human. In outline: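 Human erythrocyte 20S CP (3 nM final) in 50 mM Tris/HCl pH 8.0 was pretreated with DMSO (≤3% final) or peptide, then mixed with purified human PA28αβ at set molar ratios. After 5 min preincubation, SucLLVY-MCA (50 or 100 μM final) was added. AMC fluorescence at 460 nm was read every 2 min for up to 60 min at 37°C. Activity was expressed as nmol AMC/mg CP/s, with ≥3 repeats using different proteasome batches.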

As for `CCCC[C@H](NC(=O)CNC(=O)[C@H](CCCCN)NC(=O)[C@@H](NC(=O)[C@H](CCC(=O)O)NC(=O)CNC(=O)[C@H](CCCNC(=N)N)NC(=O)[C@@H]1CCCN1C(=O)[C@H](CCCCN)NC(=O)[C@@H](N)CCCCN)[C@@H](C)O)C(=O)N[C@H](C(=O)N[C@@H](Cc1ccc(O)cc1)C(N)=O)[C@@H](C)CC` [KKP] (H-KKPRGETKG[Nle]IY-NH2), the “% of Ch-L activity, SDS-activated proteasome” value in series [1] (1 mM peptide) was 107%; in series [1] (2 mM peptide), 115%; in series [1] (5 mM peptide), 108%; in series [1] (10 mM peptide) it was 106%.

For the compound `N=C(N)NCCC[C@H](NC(=O)CN)C(=O)N[C@@H](CCCCN)C(=O)N[C@@H](CCCCN)C(=O)N[C@@H](CCCNC(=N)N)C(=O)N[C@@H](CCCNC(=N)N)C(=O)N[C@@H](CCC(N)=O)C(=O)N[C@@H](CCCNC(=N)N)C(=O)N[C@@H](CCCNC(=N)N)C(=O)N[C@@H](CCCNC(=N)N)C(=O)N1CCC[C@H]1C(=O)N[C@@H](CO)C(N)=O` [Tat1], the Solubility in buffer result in series [2] is on record as “not fully soluble”.

With IPKIEDGNDFGV, the “Effect on any of the peptidase activities of 20S proteasome” value in series [3] is reported as “did not substantially affect”.

For the compound IPRIEDGNNFGV, the “Effect on any of the peptidase activities of 20S proteasome” value in series [3] was “did not substantially affect”.

For “PA28αβ: purified human PA28αβ proteasome activator (BioMol Inc.)”, the “Activation of CP by PA28αβ (fold)” value was “approximately 2,5 x” in series [4] (CP:PA28αβ molar ratio 1:1), around 5 x in series [4] (CP:PA28αβ molar ratio 1:2) and around 8 x in series [4] (CP:PA28αβ molar ratio 1:4).

As for RKKRRQRRQDPI-NH2 [Tat2], the Solubility in buffer result in series [2] was “not fully soluble”.
